Reference: paper PMC3371134 (Journal of Neurochemistry, 2012)
Entries after “also recorded” stand apart in the source; their conditions may differ.

How the values were obtained:
calcineurin B (CnB) = assay: Yeast two-hybrid; type: binding, mouse; conditions: LexA and VP16 fusions, lacZ reporter, X-gal
Outline: (§1)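 Mouse coding sequences (from brain cDNA) were cloned as galactose-inducible LexA and VP16 fusions and co-transformed into S260 yeast, selected on glucose Trp−/Ura− plates. Colonies on filters were switched to galactose for induction, then assayed for lacZ with X-gal. Autoactivation was checked against LexA/VP16 control vectors. Blue within 1 h was scored positive; blue at 2–4 h was scored weak.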

[1] = system: calmodulin-like 4 (Calml4); assay: Yeast two-hybrid; type: binding, mouse; conditions: LexA and VP16 fusions, lacZ reporter, X-gal
Outline: as §1

calmodulin-Sepharose = assay: CaM-Sepharose pulldown of Myc-tagged proteins expressed in COS-7 cells; type: binding
Outline: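 Myc-tagged mouse constructs (from brain cDNA) were expressed in COS-7 cells, grown in DMEM/10% FBS at 37°C and transfected at 80% confluency with 3 μg plasmid. After 48 h, cells were lysed 30 min at 4°C in TX-buffer (50 mM Tris-HCl pH 6.9, 0.5% Triton X-100, protease inhibitors). Cleared lysate was incubated overnight at 4°C with CaM-Sepharose, then washed 3× and detected by SDS-PAGE/anti-Myc (9E10) western blot with ECL.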

calneuron 1 (Caln1) = assay: Yeast two-hybrid; type: binding, mouse; conditions: LexA and VP16 fusions, lacZ reporter, X-gal
Outline: as §1

centrin 2 (Cetn2) = assay: Yeast two-hybrid; type: binding, mouse; conditions: LexA and VP16 fusions, lacZ reporter, X-gal
Outline: as §1

B1: Pcp4l1: small neuronal IQ motif protein, 68 amino acids, full length (protein)
chain: MSELNTKTPPAANQASDPEEKGKPGSIKKAEEEEEIDIDLTAPETEKAALAIQGKFRRFQKRKKDSSS
modifications: left off: Myc, end not stated, kept
- interaction with CnB in Y2H (calcineurin B (CnB)): no binding was detected
- interaction with Calml4 in Y2H [1]: no binding was detected
- CaM-Sepharose pulldown, calcium-replete (calmodulin-Sepharose; 5mM CaCl2, TX-buffer pH 6.9, overnight at 4°C, anti-Myc western blot): binds weakly or not at all to CaM; also recorded: interacts poorly with CaM in both low and high calcium conditions
- calcium dependence of CaM binding / overall CaM binding (calmodulin-Sepharose; 5mM CaCl2 or 5mM EGTA, summary in Discussion): little or no binding in either calcium poor or replete conditions
- CaM-Sepharose pulldown, calcium-poor (calmodulin-Sepharose; 5mM EGTA, TX-buffer pH 6.9, overnight at 4°C, anti-Myc western blot): binds weakly or not at all to CaM; also recorded: interacts poorly with CaM in both low and high calcium conditions
- interaction with Caln1 in Y2H (calneuron 1 (Caln1)): no binding was detected
- interaction with Cetn2 in Y2H (centrin 2 (Cetn2)): no binding was detected
